# Hits are enriched below; roughly 1.2% of the tested compounds scored in any of these assays.
# ABHD5-PLIN5 inh: inhibitors of human ABHD5-perilipin-5 interaction | Q00G26+Q8WTS1 | Split G. princeps luciferase complementation, luminescence, 4 h | inhibition, % at 4 µM | 0.78% of 360,000 active;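 active = inhibition above the mean inhibition across every tested compound plus 3 SD, cut at about 22% in these data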;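 also: 0% = DMSO only wells and the 100% control is not disclosed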
# FN deposition inh: fibronectin deposition inhibition | 0.086% of 350,000 active | inhibition, % at 12.6 µM | AH1F fibroblasts, Alexa488-fibronectin deposition fluorescence, overnight;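 active = mean inhibition across replicates of 30% or more, regardless of how many single replicates reach that level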;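 also: positive control wells lacked labelled fibronectin entirely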
#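 Assay system: AH1F fibroblast monolayer, labelled fibronectin deposition. Amount: 10000 cells per well. Also added: labelled fibronectin 24 nM. Compound: single-point pinned compound. Incubation: cell attachment 1 h, compound and FN exposure overnight. Detection: fluorescence after three HBSS washes, excitation 485 nm, emission 525 nm. Read-out: inhibition of fibronectin deposition signal.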
# APOBEC3A inh: inhibitors of human APOBEC3A DNA deaminase; inhibition, % at 20 µM; recombinant A3A, FAM/TAMRA ssDNA deamination fluorescence; 0.41% of 330,000 active; P31941;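 active = at least 40% inhibition at 20 µM here, with at most 30% in a related deaminase screen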;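 also: plate controls were A3A with DMSO for no effect and wells lacking A3A enzyme for full effect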
# A3G deaminase: inhibitors of human APOBEC3G DNA deaminase. Q9HC16. recombinant A3G, ssDNA deamination FAM/TAMRA fluorescence. inhibition, % at 20 µM. 0.28% of 330,000 active. AID 493012;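 active = inhibition of at least 40% at 20 µM, with no more than 30% in the related APOBEC3A deaminase screen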;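 also: plate controls were DMSO wells with A3G for no effect and wells lacking A3G enzyme for full effect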
# ABHD5 PLIN5 conf: ABHD5-PLIN5 interaction inhibition, confirmed. biochemical ABHD5-PLIN5 interaction, luminescence. 67% of 2,200 active. shares compounds with ABHD5-PLIN5 inh. inhibition, % at 4 µM; in the data active = inhibition above about 23%;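 also: 0% = DMSO vehicle wells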
# HNF4 split-luc: HNF4 split-luciferase signal hit, counter-screen. shares compounds with ABHD5-PLIN5 inh. HNF4 dimerization, luminescence, biochemical. inhibition, % at 4 µM. 77% of 2,200 active;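 active = mean inhibition across replicate wells exceeding the computed hit threshold, cut at about 13% in these data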;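 also: light from luciferase halves that rejoin when HNF4 fusion proteins dimerize; 0% = DMSO only wells and the 100% control is not given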
# Target sequence (P41235 whole entry, looked up, the tested form may be a part): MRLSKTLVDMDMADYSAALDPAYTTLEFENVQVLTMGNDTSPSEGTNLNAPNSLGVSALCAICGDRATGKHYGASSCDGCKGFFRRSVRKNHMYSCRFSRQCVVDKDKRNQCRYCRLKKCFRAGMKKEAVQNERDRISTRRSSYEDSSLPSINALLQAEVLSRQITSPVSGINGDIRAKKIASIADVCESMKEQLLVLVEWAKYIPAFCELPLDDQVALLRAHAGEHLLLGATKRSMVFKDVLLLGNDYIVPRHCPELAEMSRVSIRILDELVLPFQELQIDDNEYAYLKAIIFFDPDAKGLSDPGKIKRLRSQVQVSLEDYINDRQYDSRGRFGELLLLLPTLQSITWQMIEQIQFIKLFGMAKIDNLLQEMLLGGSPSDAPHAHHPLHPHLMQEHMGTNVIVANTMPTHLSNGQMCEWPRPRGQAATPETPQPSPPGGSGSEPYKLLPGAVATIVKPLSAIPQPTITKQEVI
# * = called active by the depositor; . = not tested or not shown.
SMILES,ABHD5-PLIN5 inh,FN deposition inh,APOBEC3A inh,A3G deaminase,ABHD5 PLIN5 conf,HNF4 split-luc
Cc1ccc(S(=O)(=O)N(Cc2ccccc2)Cc2ccco2)cc1,-6,.,-2,-5,.,.
C[C@@H]1CN([C@@H](C)CO)C(=O)Cc2cc(N(C)C)ccc2O[C@H]1CN(C)Cc1ccc(Cl)c(Cl)c1,.,1,.,.,.,.
CC(C)CC#Cc1ccc2c(c1)O[C@H](CN(C)C(=O)c1cccc(F)c1)[C@@H](C)CN([C@@H](C)CO)S2(=O)=O,.,0,.,.,.,.
O=C(/C=C/c1ccccn1)c1cc(Cl)cc(Cl)c1O,23*,0,3,-1,45*,31*
Cc1cc(C)c(C#N)c(Sc2nc(C)c([N+](=O)[O-])c(C)c2C#N)n1,31*,10,.,.,36*,27*
O=C(NCC[C@@H]1CC[C@H](NC(=O)C2CC2)[C@@H](CO)O1)Nc1ccc(Cl)cc1,.,-3,.,.,.,.
COc1ccc(/C=C/C(=O)c2ccc(NC3=NCCCS3)cc2)cc1OC,36*,-11,-1,-8,47*,40*
O=c1ccc2ccccc2c2ccccc12,87*,10,.,.,97*,104*
CCOC(=O)CS(=O)(=O)c1nc(-c2ccccc2)cc(C(F)(F)F)n1,67*,.,5,-5,76*,107*
CN(C)CCCNC(=O)c1ccc(-c2nc(-c3ccc(Cl)cc3)cs2)cc1,27*,17,5,6,22*,2
CCOC(=O)C(=Cc1ccc(-n2ccnc2)cc1)C(=O)OCC,63*,1,5,-9,88*,96*
Cc1ccc(F)cc1NC(=O)CCc1c(C)[nH]c(=O)c(C#N)c1C,-6,4,6,-4,.,.
O=C(/C=C/c1cccc(OCc2ccccc2)c1)c1cccnc1,36*,10,-1,-5,61*,70*
Cc1ccccc1NC(=O)Nc1ccc2c(c1)C(=O)N(C)[C@@H]1CC[C@H](CC(=O)O)O[C@@H]1CO2,.,-21,.,.,.,.
O=C(/C=C/c1ccccc1[N+](=O)[O-])c1ccc(F)cc1,34*,5,4,-2,86*,83*
C/C=C/c1ccc([C@H]2[C@@H](CO)N(Cc3ccccn3)[C@@H]2CNC(C)=O)cc1,.,-7,.,.,.,.
Cc1ccccc1CS(=O)(=O)c1nnc([C@H](CC(C)C)NC(=O)OC(C)(C)C)o1,45*,.,1,-1,69*,90*
COc1ccccc1CNCC(O)Cn1c2ccccc2c2ccccc21 (configuration not stated),35*,16,0,-6,9,-2
CS(=O)(=O)N1[C@@H]2CN(CC3CC3)C[C@H]1C2c1ccc(Br)cc1 (some centres not stated),.,-9,.,.,.,.
CC(=O)c1ccc2noc(-c3ccccc3)c2c1,28*,-2,-3,-6,31*,49*
O=C(/C=C/c1ccccc1O)c1ccc(Cl)cc1,58*,0,-1,-8,94*,75*
CO[C@H]1CN(C)C(=O)c2ccc(NS(=O)(=O)c3ccc(Cl)cc3)cc2OC[C@H](C)N(C(=O)NC(C)C)C[C@@H]1C,.,10,.,.,.,.
Cc1ccc(S(=O)(=O)N(C(=O)c2ccncc2)c2ccc(OC(=O)c3ccncc3)c3ccccc23)cc1,19,-3,0,-4,.,.
COC(=O)[C@@]1(Cc2ccc(F)cc2)[C@H]2c3cc(C(=O)N(C)C)n(CCCNc4ncc(C(F)(F)F)cc4Cl)c3C[C@H]2CN1C(=O)c1ccccc1,25*,1,.,.,8,5
Fc1ccc(C2CC(c3ccco3)=NN2c2ccccc2)cc1 (configuration not stated),-8,0,-1,0,.,.
SMILES,ABHD5-PLIN5 inh,FN deposition inh,APOBEC3A inh,A3G deaminase,ABHD5 PLIN5 conf,HNF4 split-luc
CN1CCN(C(=O)C[C@@H]2CC[C@@H]3[C@H](COC[C@H](O)CN3Cc3cccc(F)c3)O2)CC1,.,6,.,.,.,.
C#CCN(C[C@@H]1[C@@H](OC(=O)NC2CCCC2)[C@@H](OC(=O)NC2CCCC2)Cn2c(=O)ccc(=O)n21)S(=O)(=O)c1ccc(C)cc1,38*,-13,.,.,64*,24*
CCOC(=O)C1CCN(Cc2cc(Cl)c3ccccc3c2O)CC1,66*,.,-3,-6,20,55*
COc1ccccc1/C=C1\C(=O)Nc2ccccc21,19,-17,-6,-2,.,.
N#CC1=C(N)NC(=S)C(C(N)=O)C1c1ccc(Cl)cc1Cl (configuration not stated),57*,-2,-1,-10,13,101*
O=c1[nH]c(/C=C\c2ccc(O)c(O)c2)nc(O)c1[N+](=O)[O-],8,-13,-1,-6,.,.
CC1C/C(=C\c2cccnc2)C(=O)/C(=C/c2cccnc2)C1 (configuration not stated),91*,.,.,.,100*,93*
C[C@@H]1CN([C@H](C)CO)C(=O)c2cccc(NS(=O)(=O)c3cn(C)cn3)c2O[C@H]1CN(C)C(=O)Nc1ccc(C(F)(F)F)cc1,.,-1,.,.,.,.
COc1cc(C(C)=O)ccc1OCc1cn(CC(=O)c2ccc(O)cc2)nn1,25*,-7,.,.,53*,31*
CCOC(=O)c1c(-c2ccc(C)o2)csc1NC(=O)CN(C)CC(=O)Nc1ccc(C)cc1,26*,-14,-5,-5,18,53*
C/C(=N\NC(=O)CN1CCCCC1)c1cccc([N+](=O)[O-])c1,-5,-1,1,-5,.,.
COc1ccc(S(=O)(=O)N(CCc2ccccc2)CC(=O)N2CCOCC2)cc1,-10,0,0,-9,.,.
O=C1C(=O)c2c(C(=O)c3ccccc3)coc2-c2ccccc21,69*,.,-5,-1,85*,45*
O=[N+]([O-])c1ccc(C[n+]2cccc3c4ccccc4ccc32)cc1,1,4,13,-15,.,.
CN1/C(=C/C=C/c2n(C)c3cc([N+](=O)[O-])c([N+](=O)[O-])cc3[n+]2C)C(C)(C)c2ccccc21,34*,9,.,.,35*,56*
CCc1nc2ccc(C(=O)NCCc3ccc(OC)c(OC)c3)cc2nc1CC,-1,6,-2,-2,.,.
C/C=C/c1cnc2c(c1)C(=O)N([C@H](C)CO)C[C@@H](C)[C@H](CN(C)C(=O)C1CCC1)O2,.,2,.,.,.,.
O=C1/C(=C/c2cccnc2)CCc2c1[nH]c1ccccc21,7,-7,4,-7,.,.
CCOC(=O)c1cc(-c2cccs2)nc2c1c(C)nn2-c1ccccn1,0,1,0,-7,.,.

# Bioassay records deposited in PubChem BioAssay by several laboratories.
